Screening results (PubChem BioAssay)
mABHD4 FP – inhibitors of mouse ABHD4. purified mABHD4, FP-Rh probe fluorescence polarization. inhibition, % at 8.92 µM. AID 720543. actives 0.54% (n = 370,000). Q8VD66;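 active = inhibition exceeding the mean over every tested compound plus 3 SD, cut at about 30% in these data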;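 note: 0% = plate median of compound wells and 100% = S159A mutant with DMSO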
Target sequence (Q8VD66 whole entry, looked up): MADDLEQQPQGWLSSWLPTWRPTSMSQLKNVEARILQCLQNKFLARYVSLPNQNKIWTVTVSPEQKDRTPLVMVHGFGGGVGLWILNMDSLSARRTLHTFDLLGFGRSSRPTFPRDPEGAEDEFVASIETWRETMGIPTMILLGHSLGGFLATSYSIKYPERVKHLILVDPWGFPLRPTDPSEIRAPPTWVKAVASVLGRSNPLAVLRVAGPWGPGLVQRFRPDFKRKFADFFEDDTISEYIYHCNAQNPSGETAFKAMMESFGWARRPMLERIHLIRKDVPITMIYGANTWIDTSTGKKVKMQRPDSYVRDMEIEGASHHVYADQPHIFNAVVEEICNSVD
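Material: mouse ABHD4 enzyme, wild type; Benchmarks: S159A mutant high control, sample median low control; Buffer or medium: HEPES pH 7.0, NaCl, Pluronic buffer; Signal: fluorescence polarization; Read-out: percent inhibition of probe binding, normalized to plate controls; Timing: pre-incubation 45 min, probe exposure 60 min, at 25 °C; Dosing: 8.92 µM, single dose.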
HTRA1 inh – inhibitors of human serine peptidase HTRA1; Q92743; recombinant HTRA1, FP-rhodamine activity-based probe, fluorescence polarization; inhibition, % at 5.96 µM; actives 0.5% (n = 340,000); AID 504803; in the data active = inhibition above about 36%;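 note: 0% = enzyme with DMSO and 100% = wells lacking enzyme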
SIAE inh – inhibitors of human sialic acid acetylesterase SIAE. inhibition, % at 9.66 µM. AID 1053197. SIAE FP-Rh probe binding, fluorescence polarization. Q9HAT2. actives 0.69% (n = 370,000);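 active = inhibition above a cutoff: mean of compounds within the control limits plus 3 SD of those, cut at about 17% in these data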;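 note: 0% = plate median of compound wells and 100% = probe without SIAE protein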
PRMT1 inh – blocks human protein arginine methyltransferase 1; Q99873; AID 652257; inhibition, % at 2.79 µM; actives 1.3% (n = 370,000); recombinant PRMT1, activity-based probe fluorescence polarization;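 active = inhibition above about 21% made by adding two undisclosed values, limit read from the data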
TCR CD3 inh – inhibitors of human TCR-CD3 interaction; TAMRA-labeled TCR probe fluorescence, biochemical; inhibition, % at 9.4 µM; actives 0.37% (n = 360,000); AID 651800; in the data active = inhibition above about 19%;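 note: recombinant mutant TCR 2C K166C tagged with TAMRA read by polarization; 0% = receptor in buffer alone and 100% = receptor with positive control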
PRMT1 confirm – confirmation of human PRMT1 inhibitors | actives 42% (n = 3,300) | recombinant His-PRMT1, activity-based probe fluorescence polarization | AID 687036 | inhibition, % at 2.79 µM | shares compounds with PRMT1 inh;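 active = mean inhibition across replicates above the hit cutoff derived for the earlier primary screen, cut at about 22% in these data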
* marks the source's active call; other numbers are inactive results; . = no result given. The list is not random: actives were taken first. Their share in the collection is about 2.6%.

SMILES	mABHD4 FP	HTRA1 inh	SIAE inh	PRMT1 inh	TCR CD3 inh	PRMT1 confirm
CS(=O)(=O)c1cc([N+](=O)[O-])c(Sc2nc3ccccc3[nH]2)c([N+](=O)[O-])c1	12	-2	3	56*	2	70*
COc1ccccc1C(=O)Oc1ccc2c(c1)O/C(=C\c1ccncc1)C2=O	4	-5	1	38*	-1	13
CCC(C)(C)n1nnnc1C(C(C)C)N(Cc1ccco1)Cc1cc2cc3c(cc2[nH]c1=O)OCO3 (stereo unspecified)	0	0	-4	41*	-2	5
CCN(CC)C(=S)SSC(=S)N(CC)CC	10	1	4	74*	4	80*
S=C(Nc1ccccc1Br)OCCN1CCCC12CCC(c1ccccc1)CC2 (stereo unspecified)	5	.	-4	35*	.	31*
CN(C)CCN(C(=O)c1ccc(S(=O)(=O)N2CCc3ccccc32)cc1)c1nc2ccc(F)cc2s1	-11	-26	-5	50*	7	1
S=c1[nH]nc(-c2cc3ccccc3o2)n1Cc1ccccc1	11	-4	8	25*	0	16
CC(=O)Nc1ccc(SCC(=O)N(C)CC(=O)Nc2ccccc2Cl)cc1	5	4	-1	58*	-2	61*
CCOC(=O)C1CCN(C(=O)COC(=O)C2CCN(S(=O)(=O)c3ccc(C)c(C)c3)CC2)CC1	3	2	5	-3	3	.
CCOC(=O)c1c(-c2ccc(C)o2)csc1NC(=O)CN1CCCCC1	-2	-24	3	43*	-2	9
Cc1ccc(/C=C/C(=O)NC(=S)Nc2ccc(S(=O)(=O)Nc3cc(C)on3)cc2)cc1	-12	-32	-23	-5	2	.
CCn1ncc(NC(=S)Nc2ccc3c(c2)OCO3)c1C(N)=O	9	-4	0	2	5	.
COCCCN1C(=O)c2ccc(C(=O)NCc3ccccn3)cc2C1=O	3	0	5	2	3	.
COC(=O)[C@@H](N[C@H](/C=C/c1ccccc1)[C@@H](O)Cc1ccccc1)C(C)C	-5	.	-3	-5	11	.
O=C(N/N=C/c1ccc(O)cc1)c1ccncc1	-4	5	11	-4	0	.
Cc1ccc(NC(=O)CC2SC(=NCC3CCCO3)NC2=O)cc1Cl (stereo unspecified)	0	-3	-2	3	-4	.
Cc1cccc(C(=O)NCC(=O)N2CCOCC2)c1	-1	4	2	-2	4	.
Cn1c(SCC(=O)NCC2COc3ccccc3O2)nnc1C(F)(F)F (stereo unspecified)	8	7	4	-3	4	.
Clc1cccc(Cc2c(-c3ccco3)nc3ccc(Br)cn23)c1	1	.	-7	34*	-5	13
CCCCNC(=O)C1c2ccccc2OCC(=O)N1CC(F)(F)F (stereo unspecified)	8	.	1	4	-5	.
CCN(CC)c1ccc(C(=O)NNC(=O)C2CCN(c3ncnc4sc(C)c(C)c34)CC2)cc1	10	-12	-7	-1	-1	.
Oc1ccc(N2CCN(c3ncnc4sc(-c5ccccc5)cc34)CC2)cc1	27	20	6	32*	-3	15
CC(C)COC(=O)NCC12C=CC(O1)C1C(=O)N(c3ccc(Cl)cc3)C(=O)C12 (stereo unspecified)	4	1	0	37*	-2	33*
CC(=O)Nc1ccc2nc(-c3cccs3)[nH]c2c1	7	-4	-6	1	-5	.
COc1ccc(/C=N/NC(=O)c2ccc(C)cc2)cc1CN1CCN(c2ccc(F)cc2)CC1	.	-6	.	.	.	.
SMILES	mABHD4 FP	HTRA1 inh	SIAE inh	PRMT1 inh	TCR CD3 inh	PRMT1 confirm
COc1ccc(-c2onc3ccc(Cl)cc23)cc1	3	-5	0	30*	0	13
O=C1NC(=S)CN1c1ccccc1	4	-1	4	65*	5	60*
Cc1nn(C)c(C(=O)N/N=C/c2ccncc2)c1Cl	0	2	7	0	-2	.
Oc1sc(C=Nc2ccccc2)c2ccccc12	1	1	-2	1	4	.
Cc1noc(C)c1-c1ccc(C(=O)NC2CCCCC2)c2occc12	9	.	0	0	1	.
Cc1ccc(S(=O)(=O)Cc2ccc(C(=O)OCc3ccccc3)cc2)cc1	0	-33	-3	1	-8	.
COc1cc(O)c(C=NN2C(=O)CSC2=S)c(OC)c1	27	3	2	27*	14	32*
COC(=O)[C@@]1(Sc2ccc(C)cc2)CC(=O)N(C(=O)C2CC2)[C@@H]1c1ccccc1	2	.	5	55*	7	58*
O=C(CSC1=NCCS1)NC(NC(=O)CSC1=NCCS1)c1ccccc1	8	8	4	26*	-7	11
O=C(N/N=C/c1c[nH]c2ccccc12)c1ccccc1Cl	2	4	9	0	8	.
O=C(Nc1cccc(S(=O)(=O)Nc2ccc(Cl)cc2)c1)c1ccccn1	-9	-17	-7	14	2	.
Cc1oc(-c2ccccc2)cc1C(=O)NC(Cc1c[nH]c2ccccc12)C(=O)O (stereo unspecified)	-7	-9	1	30*	-4	4
CCn1cc(/C=C/c2cc[n+](C)cc2)c2ccccc21	-12	-22	-6	21	-5	.
CC(=O)N1CCN(C(=O)CCc2nnc(CCCCc3ccccc3)o2)CC1	-5	-1	-6	-2	-5	.
CCOc1ccc(C(=O)N/N=C/c2ccc(-c3ccc(S(=O)(=O)Nc4ncccn4)cc3)o2)cc1	-8	-7	-6	1	9	.
CCN1CC=C2C(C#N)=C(N)C(C#N)(C#N)C(CCc3ccccc3)C2C1 (stereo unspecified)	34*	28	15	49*	10	25*
COc1ccccc1NC(=O)c1c(NC(=O)CCC(=O)O)sc2c1CCCCC2	1	-4	-4	32*	-5	-1
CC1=CC2C(C3C=CC2(C)C(=O)C3(C)O)C(C)(O)C1=O (stereo unspecified)	-3	2	1	-1	0	.
O=C1CC(N2CCC(O)CC2)C(=O)N1c1ccc(Br)cc1 (stereo unspecified)	-2	3	-2	57*	-8	2
O=C(NNc1nc2cc3c(cc2s1)OCO3)c1cccc(F)c1	20	17	-3	33*	-1	11
Clc1ccc(-c2csc(NNC3=NCCCCC3)n2)cc1	22	9	6	18	5	.
COc1cccc(N2C(=O)CC(N3CCC(c4nc5ccccc5[nH]4)CC3)C2=O)c1 (stereo unspecified)	-8	-2	1	60*	5	0
CC1CCCC(C)N1C(=O)CN1C(=O)NC2(CCOc3ccccc32)C1=O (stereo unspecified)	5	-4	-5	2	-4	.
C[C@@H]1C=C(C(=O)NCc2nc3ccccc3[nH]2)O[C@H](OCCCCO)C1	9	5	5	47*	-3	33*
CCOC(=O)C1=CCN(S(=O)(=O)c2ccccc2C)C1c1ccc(Cl)c(Cl)c1 (stereo unspecified)	-16	.	-3	-1	-8	.
